High-throughput results: PubChem BioAssay, several laboratories
PglD inh: blocks C. jejuni PglD acetyltransferase activity; purified PglD enzyme, DTNB colorimetric CoA detection; inhibition, % at 12.5 µM; hit rate 0.098% among 360,000; AID 602405; in the data active means inhibition above about 16%, passing the limit was not always enough
IMP-1 inh-1: inhibitors of Pseudomonas aeruginosa IMP-1 metallo-beta-lactamase; inhibition, % at 5.6 µM; purified IMP-1, nitrocefin hydrolysis, epi-absorbance fluorescence; hit rate 0.45% among 290,000; AID 1556;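 active means inhibition above the mean plus 3 SD of all compounds in the same screening run, cut at about 4.5% in these data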
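assay system = purified recombinant IMP-1 metallo-beta-lactamase enzyme | schedule = 15 min preincubation plus 25 min reaction at 25 °C | signal = Epi-absorbance fluorescence, 480 nm excitation, 530 nm emission | read-out basis = percent inhibition from optical density relative to buffer-blank wells | controls = IMP-1 with DMSO as 0%, enzyme-free DMSO as 100%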
ERp5 block: inhibitors of human ERp5 | Q15084 | hit rate 0.05% among 350,000 | ERp5 insulin aggregation, absorbance 650 nm, 90 min | inhibition, % at 9.99 µM | AID 651711;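 active means mean replicate inhibition above about 25%, with every replicate also reaching it, limit read from the data, passing the limit was not always enough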
PDI inh: inhibitors of human protein disulfide isomerase | inhibition, % at 10 µM | P07237 | PDI insulin aggregation turbidity, A650, 90 min | AID 588391 | hit rate 0.052% among 350,000;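 active means mean inhibition across replicates of 30% or more, whatever share of single replicates reach that level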
Target sequence (P07237 whole entry, looked up): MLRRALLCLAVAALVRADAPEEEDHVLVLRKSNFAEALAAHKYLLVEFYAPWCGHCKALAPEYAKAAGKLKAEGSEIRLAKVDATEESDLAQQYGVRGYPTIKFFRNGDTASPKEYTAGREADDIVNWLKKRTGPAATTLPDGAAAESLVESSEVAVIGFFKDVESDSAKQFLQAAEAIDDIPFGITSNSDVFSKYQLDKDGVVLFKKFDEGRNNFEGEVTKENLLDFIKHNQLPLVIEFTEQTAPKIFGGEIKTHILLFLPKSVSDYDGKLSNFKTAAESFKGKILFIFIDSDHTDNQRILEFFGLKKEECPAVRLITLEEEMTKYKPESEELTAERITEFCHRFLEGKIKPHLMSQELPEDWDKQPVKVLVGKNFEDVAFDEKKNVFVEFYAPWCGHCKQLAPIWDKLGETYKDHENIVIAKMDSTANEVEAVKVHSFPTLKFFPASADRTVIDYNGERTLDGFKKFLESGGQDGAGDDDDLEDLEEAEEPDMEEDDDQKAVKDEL
VIM-2 inh: blocks Pseudomonas aeruginosa VIM-2 metallo-beta-lactamase; inhibition, % at 5.6 µM; purified VIM-2, nitrocefin hydrolysis, epi-absorbance fluorescence; AID 1527; hit rate 0.89% among 290,000;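 active means inhibition above the mean of all tested compounds plus 3 SD, cutoff set per screening run, cut at about 7.5% in these data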;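 further: red hydrolysis product quenches plate fluorescence so inhibitors raise well fluorescence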
PvdQ acylase: P. aeruginosa PvdQ acylase inhibition | purified PvdQ acylase, fluorescence plate reader | inhibition, % at 10 µM | hit rate 0.063% among 340,000 | AID 488965; in the data active means inhibition above about 30%, passing the limit was not always enough
IMP-1 inh-2: blocks IMP-1 metallo-beta-lactamase in VIM-2 selectivity screen; shares compounds with VIM-2 inh; purified IMP-1, nitrocefin hydrolysis, epi-absorbance fluorescence; inhibition, % at 5.6 µM; 1,300 tested, under 10 active; AID 1856; call rule not given here
VIM-2 FRET inh: VIM-2 FRET inhibition, artifact counter-screen; shares compounds with VIM-2 inh; purified VIM-2, CCF2 FRET substrate hydrolysis; inhibition, % at 5.6 µM; hit rate 23% among 1,300; AID 1857;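 active means inhibition above the mean of all tested compounds plus 3 SD, cut at about 19% in these data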
TEM-1 counter-1: blocks E. coli TEM-1 beta-lactamase in VIM-2 selectivity screen; shares compounds with VIM-2 inh; Purified TEM-1, nitrocefin hydrolysis, epi-absorbance fluorescence; inhibition, % at 5.6 µM; hit rate 3% among 1,300;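 active means inhibition above that campaign's mean inhibition plus 3 SD, cut at about 0.46% in these data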
VIM-2 inh conf: confirmation of P. aeruginosa VIM-2 metallo-beta-lactamase inhibitors. shares compounds with VIM-2 inh. purified VIM-2, nitrocefin hydrolysis, epi-absorbance. inhibition, % at 5.6 µM. hit rate 96% among 1,300. AID 2187;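 active means inhibition of the VIM-2 beta-lactamase enzyme above about 11% from the earlier first-round screen, limit read from the data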
VIM-2 inh confirm: VIM-2 inhibition, confirmation assay | hit rate 73% among 200 | purified VIM-2 enzyme, nitrocefin absorbance | inhibition, % at 5.6 µM | shares compounds with IMP-1 inh-1 | AID 1860; in the data active means inhibition above about 8%
TEM-1 counter-2: blocks E. coli TEM-1 beta-lactamase, VIM-2 IMP-1 counter-screen; inhibition, % at 5.6 µM; shares compounds with IMP-1 inh-1; hit rate 50% among 200; nitrocefin absorbance inhibition; in the data active means inhibition above about 0.66%
IMP-1 confirm: confirmation of P. aeruginosa IMP-1 metallo-beta-lactamase inhibitors. shares compounds with IMP-1 inh-1. purified IMP-1 enzyme, absorbance substrate hydrolysis. inhibition, % at 5.6 µM. hit rate 60% among 200; in the data active means inhibition above about 4.9%
PglD inh SP: confirmation of Campylobacter jejuni PglD acetyltransferase inhibitors. shares compounds with PglD inh. Purified C. jejuni PglD, DTNB absorbance 412 nm. inhibition, % at 20 µM. 320 tested, under 10 active. AID 743156;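 active means mean inhibition across replicates of at least 20% with every single replicate also at 20% or more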;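 further: initial rate of CoA release by acetyl transfer from AcCoA to the UDP-4-amino sugar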
A number is an active result; . = inactive; / = not tested or not shown; ! = not active in a repeat. Most compounds without a hit are left out; they make up all but 1% or so of the library.

SMILES | PglD inh | IMP-1 inh-1 | ERp5 block | PDI inh | VIM-2 inh | PvdQ acylase | others
O=[N+]([O-])c1ccc(N2CCCC2)cc1N/N=C1\CN2CCC1CC2 | . | . | / | . | 13 | . | IMP-1 inh-2=.;VIM-2 FRET inh=32;TEM-1 counter-1=.;VIM-2 inh conf=25
Nc1c(C(=O)NCCN2CCOCC2)c2nc3ccccc3nc2n1Cc1ccco1 | . | . | / | . | 15 | . | IMP-1 inh-2=.;VIM-2 FRET inh=.;TEM-1 counter-1=.;VIM-2 inh conf=29
CS(=O)(=O)Nc1ccc(Cc2noc(-c3ccc4[nH]cc(CCN)c4c3)n2)cc1 | / | . | / | / | 29 | /
Cc1cc(OCC(=O)NCc2ccncc2)c2c3c(c(=O)oc2c1)CCC3 | . | . | . | . | 72 | . | IMP-1 inh-2=.;VIM-2 FRET inh=.;TEM-1 counter-1=.;VIM-2 inh conf=78
Cn1nc(-c2ccc(OCC(=O)N3CCN(Cc4ccccc4)CC3)cc2)c2ccccc2c1=O | . | . | / | . | 13 | . | IMP-1 inh-2=.;VIM-2 FRET inh=.;TEM-1 counter-1=.;VIM-2 inh conf=28
COC(=O)[C@@H]1[C@@H](CO)[C@@H]2Cn3c(ccc(-c4ccc(F)cc4)c3=O)[C@H]1N2Cc1cccnc1 | . | / | . | / | / | /
O=C(O)[C@@H]1[C@@H](CO)[C@@H]2Cn3c(ccc(-c4ccncc4)c3=O)[C@H]1N2C(=O)C1CCC1 | . | / | . | / | / | /
O=[N+]([O-])c1ccc(N2CCCCCC2)c2nonc12 | . | 15 | . | . | 13 | . | VIM-2 inh confirm=19;TEM-1 counter-2=22;IMP-1 confirm=16
O=C(C1CC1)N1C[C@@H]2N[C@H](C1)[C@@H]2c1ccc(-c2ccncc2)cc1 | / | / | . | / | / | /
CN1[C@@H]2CNc3ccccc3[C@@H]2[C@@H]1CO | . | / | . | / | / | /
CN1CCN(c2ccc(N)cc2)CC1 | . | . | / | . | 37 | . | IMP-1 inh-2=.;VIM-2 FRET inh=.;TEM-1 counter-1=.;VIM-2 inh conf=59
CCCC(C)C1C(C#N)=C(N)Oc2c1c(=O)oc1ccccc21 (stereo not drawn) | 24 | . | / | . | . | . | PglD inh SP=.
C=CCn1c(O)c(C=NCCCn2ccnc2)c(=O)[nH]c1=O | / | . | . | . | 23 | . | IMP-1 inh-2=.;VIM-2 FRET inh=.;TEM-1 counter-1=.;VIM-2 inh conf=37
O=c1cc(C(F)(F)F)c2cc3c4c(c2o1)CCCN4CCC3 | / | 7.8 | / | . | 8.5 | . | VIM-2 inh confirm=35;TEM-1 counter-2=52;IMP-1 confirm=26
CC(=O)NC1CC2CCC(C1)N2 (stereo not drawn) | . | . | / | . | . | .
Cn1cccc1CN1CCN(C(=O)COc2ccccc2)CC1 | . | . | / | . | . | .
COC(=O)[C@H]1[C@H](CO)[C@H]2Cn3c(ccc(C4=CCCCC4)c3=O)[C@@H]1N2CC1CCCC1 | . | / | . | / | / | /
CCN(CC)C(=O)COc1cc(C)cc2oc(=O)c3c(c12)CCCC3 | . | . | . | . | . | .
CCN1C(=O)C(=Cc2cc(C)n(C3CC3)c2C)C(=O)N(CC)C1=S | . | 12 | / | . | . | .
CN1CCc2cc(O)cc3c2[C@H]1Cc1ccc(O)c(O)c1-3 | . | / | . | . | / | .
C=CCn1c(O)c(C=NC2CCN(Cc3ccccc3)CC2)c(=O)[nH]c1=O | 20 | . | . | . | . | . | PglD inh SP=.
Cc1cc(OCC(=O)NC(Cc2ccc(Cl)cc2)C(=O)O)c2c3c(c(=O)oc2c1)CCCC3 (stereo not drawn) | . | . | . | / | 33 | . | IMP-1 inh-2=.;VIM-2 FRET inh=47;TEM-1 counter-1=0.6;VIM-2 inh conf=37
CCCN1[C@@H]2c3ccc(-c4cccc(C(=O)N(C)C)c4)c(=O)n3C[C@H]1[C@H](CO)[C@H]2C(=O)OC | . | / | . | / | / | /
COc1ccc(C#Cc2ccc([C@@H]3[C@H](CO)N4CCCCN(C(=O)Cc5ccccc5)C[C@@H]34)cc2)cc1 | . | / | . | / | / | /
COC(=O)C[C@H]1CC[C@@H]2NC[C@H](O)COC[C@H]2O1 | . | / | / | / | / | /
SMILES | PglD inh | IMP-1 inh-1 | ERp5 block | PDI inh | VIM-2 inh | PvdQ acylase | others
O=[N+]([O-])c1ccc(N2CCNCC2)cc1NC1CC1 | / | . | / | / | . | /
Nc1ccc2ccc3cccc[n+]3c2c1 | . | 26 | . | . | 25 | . | VIM-2 inh confirm=35;TEM-1 counter-2=40;IMP-1 confirm=24
C/C=C/c1ccc([C@@H]2[C@H](CO)N3CCCCN(C(=O)Cc4ccncc4)C[C@@H]23)cc1 | . | / | . | / | / | /
Cc1cc2c(C(F)(F)F)cc(=O)oc2c2c1NCCC2 | . | . | / | . | . | .
CCN1CCN(c2ccc(N)cc2)CC1 | / | . | . | . | 38 | . | IMP-1 inh-2=.;VIM-2 FRET inh=.;TEM-1 counter-1=.;VIM-2 inh conf=27
CN1CCc2cc3c(c4c2C1Cc1ccccc1-4)OCO3 (stereo not drawn) | . | . | . | . | 19 | . | IMP-1 inh-2=.;VIM-2 FRET inh=.;TEM-1 counter-1=.;VIM-2 inh conf=11
COC(=O)[C@@H]1[C@@H](CO)[C@@H]2Cn3c(ccc(-c4cccnc4)c3=O)[C@H]1N2CCc1ccccc1 | . | / | . | / | / | /
COC(=O)[C@@H]1[C@@H](CO)[C@@H]2Cn3c(ccc(-c4cccc(F)c4)c3=O)[C@H]1N2Cc1ccccc1 | . | / | . | / | / | /
COC(=O)[C@@H]1[C@@H](CO)[C@@H]2Cn3c(cccc3=O)[C@H]1N2C(=O)C1CC1 | . | / | . | / | / | /
Cc1cc2c(C(C)C)c(O)c(O)c(C=O)c2c(O)c1-c1c(C)cc2c(C(C)C)c(O)c(O)c(C=O)c2c1O | . | 14! | . | . | 10 | /
Cc1cc(C=C2C(=O)N(C)C(=S)N(C)C2=O)c(C)n1C1CCCC1 | . | . | / | . | . | .
CC(=O)NC1CC2CCCC(C1)N2 (stereo not drawn) | 27 | . | / | . | . | . | PglD inh SP=.
